“And” between values parts separate entries of the source, which are not always exact repeats. Equal entries are not always repeated.
System: U2OS
Experiment: Multiplex assay against U2OS
Type: toxicity, cell-based
Conditions: human
Procedure, shortened: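 Phenotypes for tubulin, mitochondrial mass and membrane permeability are expressed as per cents of healthy-nucleus cells. Cells were stained live at seeding with Hoechst33342, BioTracker Green Microtubule Cytoskeleton Dye, MitoTracker Red and Annexin V Alexa Fluor 680, then imaged after compound addition on a CQ1 microscope at 37°C and 5% CO2. Machine-learning gating in CellPathfinder separated Hoechst high-intensity objects from normal cells, divided normal cells by nuclear state (healthy, pyknosed, fragmented) and divided pyknosed cells into mitotic or apoptotic.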

[1] = 12 h, 1 µM, compound concentration 1 uM
[2] = 12 h, 10 µM, compound concentration 10 uM
[3] = 24 h, 1 µM, compound concentration 1 uM
[4] = 24 h, 10 µM, compound concentration 10 uM
[5] = 48 h, 1 µM, compound concentration 1 uM
[6] = 48 h, 10 µM, compound concentration 10 uM

Q: Which “Population Apoptotic (%)” value [1] does the source give for `CN1CCC(C(=O)c2cccc(NC(=O)c3c(F)cc(F)cc3F)n2)CC1` here?
A: 90% and 57%

Q: And the “Population Fragmented Nuclei (%)” value [1]?
A: 20%

Q: And the “Population Healthy Nuclei (%)” value [1]?
A: 70% and 71%

Q: And the “Population Hoechst High Intensity Objects (%)” value [1]?
A: 2% and 1%

Q: And the “Population Membrane Permeable-Phenotype (%)” value [1]?
A: 8% and 9%

Q: And the “Population Mitochondria Different-Phenotype (%)” value [1]?
A: 3% and 11%

Q: And the “Population Normal (%)” value [1]?
A: 97% and 98%

Q: What about the “Population Pyknosed Nuclei (%)” value [1] of the same compound?
A: 9% and 7%

Q: What about the “Population Tubulin-Different-Phenotype (%)” value [1] of the same compound?
A: 5% and 6%

Q: And the “Total Cell Count” value [1]?
A: 218 and 89

Q: What about the “Population Apoptotic (%)” value [2] of the same compound?
A: 65% and 64%

Q: What about the “Population Fragmented Nuclei (%)” value [2] of the same compound?
A: 27% and 14%

Q: And the “Population Healthy Nuclei (%)” value [2]?
A: 63% and 68%

Q: What about the “Population Hoechst High Intensity Objects (%)” value [2] of the same compound?
A: 1%

Q: And the “Population Membrane Permeable-Phenotype (%)” value [2]?
A: 14% and 15%

Q: What about the “Population Mitochondria Different-Phenotype (%)” value [2] of the same compound?
A: 13% and 18%

Q: What about the “Population Mitotic Cells (%)” value [2] of the same compound?
A: 34% and 35%

Q: And the “Population Normal (%)” value [2]?
A: 98%

Q: What about the “Population Pyknosed Nuclei (%)” value [2] of the same compound?
A: 9% and 16%

Q: And the “Population Tubulin-Different-Phenotype (%)” value [2]?
A: 12% and 15%

Q: And the “Total Cell Count” value [2]?
A: 270 and 103

Q: What about the “Population Apoptotic (%)” value [3] of the same compound?
A: 85% and 72%

Q: And the “Population Fragmented Nuclei (%)” value [3]?
A: 22% and 18%

Q: And the “Population Healthy Nuclei (%)” value [3]?
A: 67% and 71%

Q: And the “Population Hoechst High Intensity Objects (%)” value [3]?
A: 2% and 0%

Q: What about the “Population Membrane Permeable-Phenotype (%)” value [3] of the same compound?
A: 4% and 6%

Q: What about the “Population Mitochondria Different-Phenotype (%)” value [3] of the same compound?
A: 3% and 10%

Q: What about the “Population Mitotic Cells (%)” value [3] of the same compound?
A: 14% and 27%

Q: And the “Population Normal (%)” value [3]?
A: 97% and 99%

Q: And the “Population Pyknosed Nuclei (%)” value [3]?
A: 9%

Q: What about the “Population Tubulin-Different-Phenotype (%)” value [3] of the same compound?
A: 3% and 0%

Q: What about the “Total Cell Count” value [3] of the same compound?
A: 284 and 113

Q: And the “Population Apoptotic (%)” value [4]?
A: 82% and 66%

Q: And the “Population Fragmented Nuclei (%)” value [4]?
A: 21% and 15%

Q: What about the “Population Healthy Nuclei (%)” value [4] of the same compound?
A: 68%

Q: What about the “Population Hoechst High Intensity Objects (%)” value [4] of the same compound?
A: 2% and 5%

Q: And the “Population Membrane Permeable-Phenotype (%)” value [4]?
A: 8% and 10%

Q: And the “Population Mitochondria Different-Phenotype (%)” value [4]?
A: 9% and 15%

Q: And the “Population Mitotic Cells (%)” value [4]?
A: 17% and 33%

Q: What about the “Population Normal (%)” value [4] of the same compound?
A: 97% and 94%

Q: What about the “Population Pyknosed Nuclei (%)” value [4] of the same compound?
A: 9% and 15%

Q: And the “Population Tubulin-Different-Phenotype (%)” value [4]?
A: 5% and 10%

Q: And the “Total Cell Count” value [4]?
A: 298 and 126

Q: And the “Population Apoptotic (%)” value [5]?
A: 100% and 89%

Q: And the “Population Fragmented Nuclei (%)” value [5]?
A: 17% and 29%

Q: And the “Population Healthy Nuclei (%)” value [5]?
A: 70% and 57%

Q: What about the “Population Hoechst High Intensity Objects (%)” value [5] of the same compound?
A: 2% and 5%

Q: And the “Population Membrane Permeable-Phenotype (%)” value [5]?
A: 4% and 12%

Q: What about the “Population Mitochondria Different-Phenotype (%)” value [5] of the same compound?
A: 1% and 8%

Q: And the “Population Mitotic Cells (%)” value [5]?
A: 0% and 10%

Q: What about the “Population Normal (%)” value [5] of the same compound?
A: 97% and 94%

Q: And the “Population Pyknosed Nuclei (%)” value [5]?
A: 11% and 13%

Q: And the “Population Tubulin-Different-Phenotype (%)” value [5]?
A: 2% and 4%

Q: And the “Total Cell Count” value [5]?
A: 394 and 149

Q: What about the “Population Apoptotic (%)” value [6] of the same compound?
A: 85%

Q: And the “Population Fragmented Nuclei (%)” value [6]?
A: 18% and 15%

Q: And the “Population Healthy Nuclei (%)” value [6]?
A: 69%

Q: And the “Population Hoechst High Intensity Objects (%)” value [6]?
A: 3%

Q: What about the “Population Membrane Permeable-Phenotype (%)” value [6] of the same compound?
A: 8% and 16%

Q: What about the “Population Mitochondria Different-Phenotype (%)” value [6] of the same compound?
A: 3% and 10%

Q: What about the “Population Mitotic Cells (%)” value [6] of the same compound?
A: 14%

Q: What about the “Population Normal (%)” value [6] of the same compound?
A: 96%

Q: And the “Population Pyknosed Nuclei (%)” value [6]?
A: 12% and 14%

Q: And the “Population Tubulin-Different-Phenotype (%)” value [6]?
A: 3% and 8%

Q: What about the “Total Cell Count” value [6] of the same compound?
A: 398 and 189

Q: `COc1c(C)cc(NC(=O)c2nn(Cc3ccc(F)cc3)c3c2CN(C(=O)c2ccc[nH]2)C[C@]3(C)C(N)=O)cc1C` was tested. Which “Population Apoptotic (%)” value [1] did it give?
A: 65% and 83%

Q: What about the “Population Fragmented Nuclei (%)” value [1] of the same compound?
A: 22% and 21%

Q: And the “Population Healthy Nuclei (%)” value [1]?
A: 65% and 72%

Q: What about the “Population Hoechst High Intensity Objects (%)” value [1] of the same compound?
A: 2%

Q: And the “Population Membrane Permeable-Phenotype (%)” value [1]?
A: 8%

Q: What about the “Population Mitochondria Different-Phenotype (%)” value [1] of the same compound?
A: 3% and 12%

Q: And the “Population Mitotic Cells (%)” value [1]?
A: 34% and 16%

Q: And the “Population Normal (%)” value [1]?
A: 97%

Q: What about the “Population Pyknosed Nuclei (%)” value [1] of the same compound?
A: 12% and 6%

Q: And the “Population Tubulin-Different-Phenotype (%)” value [1]?
A: 5% and 9%

Q: What about the “Total Cell Count” value [1] of the same compound?
A: 247 and 102

Q: And the “Population Apoptotic (%)” value [2]?
A: 33% and 60%

Q: And the “Population Fragmented Nuclei (%)” value [2]?
A: 26% and 11%

Q: What about the “Population Healthy Nuclei (%)” value [2] of the same compound?
A: 43% and 66%

Q: What about the “Population Hoechst High Intensity Objects (%)” value [2] of the same compound?
A: 9% and 8%

Q: What about the “Population Membrane Permeable-Phenotype (%)” value [2] of the same compound?
A: 77% and 54%

Q: And the “Population Mitochondria Different-Phenotype (%)” value [2]?
A: 90% and 97%

Q: What about the “Population Mitotic Cells (%)” value [2] of the same compound?
A: 66% and 39%

Q: What about the “Population Normal (%)” value [2] of the same compound?
A: 90% and 91%

Q: What about the “Population Pyknosed Nuclei (%)” value [2] of the same compound?
A: 29% and 21%

Q: And the “Population Tubulin-Different-Phenotype (%)” value [2]?
A: 95% and 100%

Q: And the “Total Cell Count” value [2]?
A: 223 and 119

Q: And the “Population Apoptotic (%)” value [3]?
A: 67% and 61%

Q: What about the “Population Fragmented Nuclei (%)” value [3] of the same compound?
A: 16% and 17%

Q: And the “Population Healthy Nuclei (%)” value [3]?
A: 71% and 70%

Q: And the “Population Hoechst High Intensity Objects (%)” value [3]?
A: 5% and 0%

Q: And the “Population Membrane Permeable-Phenotype (%)” value [3]?
A: 8% and 7%

Q: And the “Population Mitochondria Different-Phenotype (%)” value [3]?
A: 6% and 2%

Q: And the “Population Mitotic Cells (%)” value [3]?
A: 32% and 38%

Q: What about the “Population Normal (%)” value [3] of the same compound?
A: 94% and 99%

Q: And the “Population Pyknosed Nuclei (%)” value [3]?
A: 12% and 11%

Q: What about the “Population Tubulin-Different-Phenotype (%)” value [3] of the same compound?
A: 7% and 6%

Q: What about the “Total Cell Count” value [3] of the same compound?
A: 265 and 111

Q: What about the “Population Apoptotic (%)” value [4] of the same compound?
A: 66% and 65%

Q: And the “Population Fragmented Nuclei (%)” value [4]?
A: 26% and 13%

Q: And the “Population Healthy Nuclei (%)” value [4]?
A: 41% and 53%

Q: What about the “Population Hoechst High Intensity Objects (%)” value [4] of the same compound?
A: 12% and 7%

Q: And the “Population Membrane Permeable-Phenotype (%)” value [4]?
A: 46% and 49%

Q: And the “Population Mitochondria Different-Phenotype (%)” value [4]?
A: 92% and 91%

Q: And the “Population Mitotic Cells (%)” value [4]?
A: 33% and 34%

Q: And the “Population Normal (%)” value [4]?
A: 87% and 92%

Q: And the “Population Pyknosed Nuclei (%)” value [4]?
A: 31% and 33%

Q: And the “Population Tubulin-Different-Phenotype (%)” value [4]?
A: 94% and 91%

Q: What about the “Total Cell Count” value [4] of the same compound?
A: 216 and 123

Q: What about the “Population Apoptotic (%)” value [5] of the same compound?
A: 79% and 84%

Q: And the “Population Fragmented Nuclei (%)” value [5]?
A: 18% and 15%

Q: What about the “Population Healthy Nuclei (%)” value [5] of the same compound?
A: 68% and 70%

Q: What about the “Population Hoechst High Intensity Objects (%)” value [5] of the same compound?
A: 2% and 5%

Q: What about the “Population Membrane Permeable-Phenotype (%)” value [5] of the same compound?
A: 4% and 9%

Q: What about the “Population Mitochondria Different-Phenotype (%)” value [5] of the same compound?
A: 3% and 4%

Q: What about the “Population Mitotic Cells (%)” value [5] of the same compound?
A: 20% and 15%

Q: What about the “Population Normal (%)” value [5] of the same compound?
A: 97% and 94%

Q: What about the “Population Pyknosed Nuclei (%)” value [5] of the same compound?
A: 13%

Q: And the “Population Tubulin-Different-Phenotype (%)” value [5]?
A: 2% and 5%

Q: And the “Total Cell Count” value [5]?
A: 365 and 152

Q: And the “Population Apoptotic (%)” value [6]?
A: 84% and 87%

Q: What about the “Population Fragmented Nuclei (%)” value [6] of the same compound?
A: 31% and 22%

Q: And the “Population Healthy Nuclei (%)” value [6]?
A: 24% and 47%

Q: What about the “Population Hoechst High Intensity Objects (%)” value [6] of the same compound?
A: 17% and 9%

Q: And the “Population Membrane Permeable-Phenotype (%)” value [6]?
A: 69% and 50%

Q: And the “Population Mitochondria Different-Phenotype (%)” value [6]?
A: 85% and 81%

Q: What about the “Population Mitotic Cells (%)” value [6] of the same compound?
A: 15% and 12%

Q: And the “Population Normal (%)” value [6]?
A: 82% and 90%

Q: And the “Population Pyknosed Nuclei (%)” value [6]?
A: 44% and 29%

Q: And the “Population Tubulin-Different-Phenotype (%)” value [6]?
A: 90% and 80%

Q: What about the “Total Cell Count” value [6] of the same compound?
A: 212 and 150

From ChEMBL document CHEMBL5724801, “EUbOPEN Chemogenomics Library - Multiplex” (2024)
